APJ antag – blocks the human apelin receptor APJ; P35414; CHO-K1 APJ beta-arrestin complementation, luminescence; inhibition, % at 20 µM; 330,000 compounds, 0.32% hits;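 active means inhibition above about 40% at 20 µM, limit read from the data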;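 further: cells challenged with 10 nM apelin-13 agonist together with compound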
APJ ag – activates the human apelin receptor APJ; P35414; CHO-K1 APJ PathHunter beta-arrestin, luminescence; 0% DMSO wells, 100% apelin; activation, % at 20 µM; 330,000 compounds, 0.11% hits;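 active means activation more than six SD over the plate average, tested at 20 µM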
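system = engineered CHO-K1 APJ arrestin reporter cells | input = 1000 cells per well | timing = overnight seeding, 90 min compound at 25 °C, 1 h detection | measured by = enzyme-fragment complementation luminescence | read-out = beta-arrestin recruitment to APJ as agonist activity, luminescent signal | control set = negative DMSO alone, positive Apelin-13 at 10 nM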
GAA850 FXN act – frataxin GAA850 promoter activation; activation, % at 6 µM; 360,000 compounds, 0.56% hits; AID 540364; HEK293 lucGAA850 FXN promoter luciferase reporter, 24 h; percent of 10 µM SAHA response;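 active means activation above the average of all compounds screened plus 3 SD, cutoff fixed separately per campaign, cut at about 7.5% in these data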
CXCR6 block – CXCR6 (human) receptor inhibition; inhibition, % at 20 µM; AID 602244; CHO-K1 PathHunter CXCR6 beta-arrestin, luminescence; 360,000 compounds, 0.36% hits; in the data active means inhibition above about 34%, passing the limit was not always enough;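 further: antagonist mode with CXCL16 agonist at 10 nM final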
EBI2 block – blocks human EBI2 receptor beta-arrestin signaling; EBI2 beta-arrestin recruitment, luminescence, 7a,25-OHC stimulated; inhibition, % at 5 µM; 360,000 compounds, 0.81% hits; AID 651636; in the data active means inhibition above about 38%;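 further: enzyme fragment complementation signal reports receptor beta-arrestin coupling in cells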
Target sequence (P32249 whole entry, looked up, the tested form may be a part): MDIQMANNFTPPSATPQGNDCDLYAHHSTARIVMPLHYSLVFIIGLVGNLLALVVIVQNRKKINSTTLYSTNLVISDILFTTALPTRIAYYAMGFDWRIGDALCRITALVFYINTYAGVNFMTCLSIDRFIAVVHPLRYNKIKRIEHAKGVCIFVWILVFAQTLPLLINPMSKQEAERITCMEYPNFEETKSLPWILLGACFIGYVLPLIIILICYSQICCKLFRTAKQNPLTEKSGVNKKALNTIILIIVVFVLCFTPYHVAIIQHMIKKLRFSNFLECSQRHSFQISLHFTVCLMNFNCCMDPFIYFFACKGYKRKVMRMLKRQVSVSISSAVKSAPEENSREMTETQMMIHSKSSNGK
CCR6 antag – CCR6 (human) receptor antagonism; P51684; CHO-K1 CCR6 PathHunter beta-arrestin, luminescence, CCL20-stimulated; 340,000 compounds, 0.49% hits; inhibition, % at 20 µM;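 active means compounds whose inhibition of the agonist-driven luminescence signal at 20 µM reaches about 50%, limit read from the data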;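 further: cells stimulated with CCL20 at 14 nM final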
EBI2 conf – confirmation of human EBI2 receptor antagonists. shares compounds with EBI2 block. EBI2 beta-arrestin luminescence, 7a,25-OHC antagonism. inhibition, % at 5 µM. 2,400 compounds, 29% hits. AID 651997;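 active means inhibition of at least 50%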
EBI2 agonist – activates EBI2, counter-screen for EBI2 antagonists; shares compounds with EBI2 block; EBI2-expressing cells, agonist mode, luminescence, 60 min; 0% vehicle, 100% 7α,25-dihydroxycholesterol control; activation, % at 5 µM; 2,400 tested, under 10 active;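 active means activation of at least 50%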
bGal counter – counter-screen for EBI2 antagonists: E. coli beta-galactosidase inhibition. 2,400 compounds, 1% hits. AID 652176. shares compounds with EBI2 block. inhibition, % at 5 µM. purified beta-galactosidase, luminescent Galacton Star, 15 min;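 active means replicate-average signal at least 3 plate SD below neutral wells, shown as high inhibition, flagging enzyme-inhibiting false positives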;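 further: higher means stronger loss of beta-gal luminescence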
Numbers stand for hits; 0 = inactive; - = no result shown. In the library only some 2% were active in any assay of this set; here they are far more common.

SMILES	APJ antag	APJ ag	GAA850 FXN act	CXCR6 block	EBI2 block	CCR6 antag	EBI2 conf	EBI2 agonist	bGal counter
CC(=C/c1ccco1)/C=N/NC(=O)CSc1nnc(SCc2ccc(C)cc2)s1	0	0	0	0	59.3	0	0	0	0
C[C@H](CO)N1C[C@H](C)[C@@H](CN(C)C(=O)Nc2cccc(F)c2)Oc2ncc(Br)cc2C1=O	-	-	0	0	0	-	-	-	-
COC(=O)c1ccc(OC)c(CSc2nnc(COc3ccc(OC)cc3)o2)c1	0	0	0	0	49	0	0	0	0
O=C(/C=C/c1ccc2ccccc2n1)N1CCN(S(=O)(=O)c2ccc(F)cc2)CC1	0	0	0	0	50.0	0	0	0	0
CCC[C@H]1CN(Cc2ccccc2)C(=O)[C@@H]1CC(=O)NC	-	-	0	0	0	-	-	-	-
CC(=O)N1CCOc2ccc(S(=O)(=O)N3CCC(C(=O)NCc4ccc(F)cc4)CC3)cc21	0	0	0	0	68.7	0	56.4	0	0
O=C(O)C1OCC2(CO1)COC(C(=O)O)OC2 (centres undefined)	-	-	0	0	0	0	-	-	-
CNC(=S)N1N=C(c2ccc(C)cc2)CC1c1ccc(Br)cc1 (centres undefined)	0	0	0	0	81.5	0	64.8	0	0
CC(C)CCNC(=O)/C=C/c1ccc(Br)cc1	0	0	0	0	47.4	0	0	0	0
COc1ccc(C(=O)N2CCN(c3nc(C4CC4)nc4sc(C)c(C)c34)CC2)cc1	0	0	0	0	49	0	0	0	0
O=C(c1ccc(Cl)c(Cl)c1)N1CCN(c2ccccn2)CC1	0	0	0	0	0	0	-	-	-
CCN(CC)c1ccc(/C=C(\C#N)C(N)=O)cc1	-	-	0	0	0	0	-	-	-
CCOC(=O)c1ccc(Nc2ncnc3c2cnn3C)cc1	0	0	0	0	0	0	-	-	-
COc1ccc(C(=O)Nc2ccc(O)c3c(=O)cc(-c4cccc(Cl)c4)oc23)cc1	0	0	0	0	44.0	0	0	0	0
Cc1ccc(OCC(O)CN2CCN(CC(O)COc3ccc(C)cc3)CC2)cc1 (centres undefined)	0	0	0	0	45.0	0	0	0	0
COc1ccccc1CNS(=O)(=O)CCNCc1ccco1	-	-	0	0	0	0	-	-	-
CC1(C2(O)CCCCC2)NCCc2ccccc21 (centres undefined)	0	0	0	0	0	0	-	-	-
COc1ccc(C2=Cc3ccccc3C(CC(=O)C3CC3)N2c2ccc(-c3cc(OC)c(OC)c(OC)c3)cc2)cc1 (centres undefined)	-	-	-	0	0	-	-	-	-
Cc1ccc(C)c(S(=O)(=O)N2CCN(C(=O)CNC(=O)c3ccc4ccccc4c3)CC2)c1	0	0	0	0	62.8	0	0	0	0
Cc1cccc(-c2cc3nc4c(c(N5CCCC(O)C5)n3n2)CCC4)c1 (centres undefined)	0	0	0	0	0	0	-	-	-
Cc1sc2nc(C3CC3)nc(N3CCN(C(=O)c4ccc(F)cc4)CC3)c2c1C	0	0	0	0	0	0	-	-	-
COc1cccc(Oc2nc(-c3ccncc3)nc3ccccc23)c1	0	0	0	0	44.1	0	0	0	0
COc1ccc(-c2nc(N)ncc2Oc2ccccc2Br)c(O)c1	0	0	0	0	61.8	0	0	0	0
COc1ccc(S(=O)(=O)NC2CC2)cc1Br	0	0	0	0	0	0	-	-	-
Cc1[nH]c(-c2ccc(F)cc2)cc1C(=O)N1CCN(c2ccccc2F)CC1	0	0	0	0	91	0	85	0	0
O=C(/C=C/c1ccc2ccccc2n1)N1CCN(S(=O)(=O)c2ccccc2F)CC1	0	0	0	0	54.6	0	0	0	0

Screening results from PubChem.
